Published values from different studies.
Each line is one published result; the experiments were not run side by side.
PPARA: Peroxisome proliferator-activated receptor alpha (PPARA, Homo sapiens, UniProt Q07869)
Tumor necrosis factor receptor superfamily member 9: Tumor necrosis factor receptor superfamily member 9 (Homo sapiens, UniProt Q07011)
CYP2D6: Cytochrome P450 2D6 (CYP2D6, Homo sapiens, UniProt P10635)
ADRA1B: Alpha-1B adrenergic receptor (ADRA1B, Homo sapiens, UniProt P35368)
gag-pol integrase: Gag-Pol polyprotein, integrase (gag-pol, Human immunodeficiency virus 1, UniProt P12497)

Structure (SMILES)	target	test	test system	conditions	measurement	value
O=C(O)C(F)(F)C(F)(F)C(F)(F)C(F)(F)C(F)(F)C(F)(F)C(F)(F)F	PPARA	reporter gene, agonist, luciferase			EC50	9500 nM
CCCC[C@@H]1NC(=O)[C@H](Cc2ccc(O)cc2)NC(=O)[C@@H]2CCCN2C(=O)[C@H](CC(=O)O)NC(=O)[C@H](C)NC(=O)[C@H](Cc2ccccc2)NC(=O)[C@@H]2CSCCC(=O)N3CN(CN(C3)C(=O)CCSC[C@@H](C(=O)N[C@@H](C)C(N)=O)NC1=O)C(=O)CCSC[C@H](NC(C)=O)C(=O)N[C@@H](CC(C)(C)C)C(=O)N1CCC[C@H]1C(=O)N[C@@H](CCC(=O)O)C(=O)N[C@H](CCCCNC(=O)CCc1cn(CCOCCOCCOCCOCCOCCC(=O)NCCCC[C@H]3NC(=O)[C@H](Cc4cccc5ccccc45)NC(=O)[C@@H]4CCCN4C(=O)CCSCCC(=O)N4CN5CN(C4)C(=O)CCSC[C@H](NC3=O)C(=O)N[C@@H](CCSC)C(=O)N[C@@H](CCCCNC(=N)N)C(=O)N[C@@H](CC(=O)O)C(=O)N[C@@H](Cc3c[nH]c4ccccc34)C(=O)N[C@@H](CO)C(=O)N[C@@H]([C@@H](C)O)C(=O)N3CCC[C@H]3C(=O)N3C[C@H](O)C[C@H]3C(=O)N[C@@H](Cc3c[nH]c4ccccc34)C(=O)N[C@H](C(N)=O)CSCCC5=O)nn1)C(=O)N1CCC[C@H]1C(=O)N[C@@H](Cc1ccc(O)cc1)C(=O)N2	Tumor necrosis factor receptor superfamily member 9	binding, SPR			Kd	3.2 nM
Cc1c(C2(c3ccc(C(F)(F)F)nc3)CC2)c[nH]c1C(=O)NC(C)c1c[nH]cn1 (stereo not shown)	CYP2D6	enzyme activity, inhibitor	human, liver microsomes		IC50	320 nM
CC(C)C[C@H](NC(=O)[C@H](Cc1ccccc1)NC(=O)[C@H](Cc1ccc(O)cc1)NC(=O)CNC(=O)[C@H](CCCCN)NC(=O)[C@H](CO)NC(=O)[C@H](CCC(N)=O)NC(=O)CNC(=O)[C@@H](NC(=O)[C@H](CO)NC(=O)[C@@H]1CCCN1C(=O)[C@H](CO)NC(=O)[C@H](CCC(N)=O)NC(=O)[C@H](Cc1ccc(O)cc1)NC(=O)[C@H](CCC(=O)O)NC(=O)[C@H](C)NC(=O)[C@H](CCCCN)NC(=O)[C@@H](N)Cc1ccccc1)C(C)C)C(=O)N[C@@H](Cc1ccccc1)C(=O)N[C@@H](CCCNC(=N)N)C(=O)N1CCC[C@H]1C(=O)N[C@@H](CCCNC(=N)N)C(=O)N[C@@H](CC(N)=O)C(N)=O	Neuromedin-U receptor 2 (NMUR2, Homo sapiens, UniProt Q9GZQ4)	ligand displacement, radioligand		cell membranes	IC50	0.04 nM
CCCC[C@@H]1NC(=O)[C@H](Cc2ccc(O)cc2)NC(=O)[C@@H]2CCCN2C(=O)[C@H](CC(N)=O)NC(=O)[C@H](C)NC(=O)[C@H](Cc2ccccc2)NC(=O)[C@@H]2CSCCC(=O)N3CN(CN(C3)C(=O)CCSC[C@H](NC(C)=O)C(=O)N[C@@H](CC(C)(C)C)C(=O)N3CCC[C@H]3C(=O)N[C@@H](CCC(=O)O)C(=O)N[C@H](CCCCNC(=O)CCc3cn(CCOCCOCCOCCOCCOCCC(=O)N[C@H]4CSCCC(=O)N5CN6CN(C5)C(=O)CCSC[C@H](NC(=O)[C@@H](CC(=O)O)NC(=O)[C@H](Cc5cccc7ccccc57)NC(=O)[C@@H]5CCCN5C4=O)C(=O)N[C@@H](CCSC)C(=O)N[C@@H](CCCCNC(=N)N)C(=O)N[C@@H](CC(=O)O)C(=O)N[C@@H](Cc4c[nH]c5ccccc45)C(=O)N[C@@H](CO)C(=O)N[C@@H]([C@@H](C)O)C(=O)N4CCC[C@H]4C(=O)N4C[C@H](O)C[C@H]4C(=O)N[C@@H](Cc4c[nH]c5ccccc45)C(=O)N[C@H](C(N)=O)CSCCC6=O)nn3)C(=O)N3CCC[C@H]3C(=O)N[C@@H](Cc3ccc(O)cc3)C(=O)N2)C(=O)CCSC[C@@H](C(N)=O)NC1=O	Tumor necrosis factor receptor superfamily member 9	binding, SPR			Kd	878 nM
c1ccc(-c2ncc(CN3CCN(c4ncccn4)CC3)[nH]2)cc1	D(2) dopamine receptor (Drd2, Rattus norvegicus, UniProt P61169)	ligand displacement, radioligand		cell membranes	Ki	817 nM
CC(C)C[C@H](NC(=O)[C@H](CCCCN)NC(=O)[C@@H]1CCCN1C(=O)[C@@H](N)CCCNC(=N)N)C(=O)N[C@@H](CCCCN)C(=O)O	ADRA1B	cell-free assay, radioligand			Ki	2900 nM
O=C(O)[C@H](Cc1ccccc1)NC(=O)C1(c2ccc(-c3ccccc3)cc2)CCN(CCC(F)(F)F)CC1	gag-pol integrase	enzyme activity, inhibitor, TR-FRET			IC50	263000 nM
Cc1cc(SCc2sc(-c3ccc(C(F)(F)F)c(F)c3)nc2C)ccc1OCC(=O)O	PPARA	reporter gene, agonist, luciferase			EC50	1300 nM
COCCCN1CCN(c2ccccc2OC)CC1	ADRA1B	ligand displacement, radioligand			Ki	240 nM
c1ccc(-c2c[nH]c3ncnc(N4CCOCC4)c23)cc1	Serine/threonine-protein kinase 4 (STK4, Homo sapiens, UniProt Q13043)	enzyme activity, inhibitor, ADP detection			IC50	35 nM
[Cd+2]	Protein phosphatase 1A (PPM1A, Homo sapiens, UniProt P35813, D239A)	enzyme activity, inhibitor, absorbance		pH 8	Ki	5220 nM
CCCC[C@@H]1NC(=O)[C@H](Cc2ccc(O)cc2)NC(=O)[C@@H]2CCCN2C(=O)[C@H](CC(=O)O)NC(=O)[C@H](C)NC(=O)[C@H](Cc2ccccc2)NC(=O)[C@@H]2CSCCC(=O)N3CN(CN(C3)C(=O)CCSC[C@H](NC(C)=O)C(=O)N[C@@H](CC(C)(C)C)C(=O)N[C@@H](CCC(=O)O)C(=O)N[C@@H](CCC(=O)O)C(=O)N[C@H](CCCCNC(=O)CCc3cn(CCOCCOCCOCCOCCOCCC(=O)N[C@H]4CSCCC(=O)N5CN6CN(C5)C(=O)CCSC[C@H](NC(=O)[C@@H](CC(=O)O)NC(=O)[C@H](Cc5cccc7ccccc57)NC(=O)[C@@H]5CCCN5C4=O)C(=O)N[C@@H](CCSC)C(=O)N[C@@H](CCCCNC(=N)N)C(=O)N[C@@H](CC(=O)O)C(=O)N[C@@H](Cc4c[nH]c5ccccc45)C(=O)N[C@@H](CO)C(=O)N[C@@H]([C@@H](C)O)C(=O)N4CCC[C@H]4C(=O)N4C[C@H](O)C[C@H]4C(=O)N[C@@H](Cc4c[nH]c5ccccc45)C(=O)N[C@H](C(N)=O)CSCCC6=O)nn3)C(=O)N3CCC[C@H]3C(=O)N[C@@H](Cc3ccc(O)cc3)C(=O)N2)C(=O)CCSC[C@@H](C(N)=O)NC1=O	Tumor necrosis factor receptor superfamily member 9	binding, SPR			Kd	9.6 nM
O=C(O)[C@H](Cc1ccccc1)NC(=O)C1(c2ccccc2)CCN(Cc2ccccc2)CC1	gag-pol integrase	enzyme activity, inhibitor, TR-FRET			IC50	194000 nM
O=C(Cc1ccccc1)N[C@H](C(=O)O)[C@@H]1N=C(C(=O)O)C(CSC(C(=O)O)c2ccccc2)CS1 (stereo partly shown)	Metallo-beta-lactamase VIM-2 (VIM-2, Escherichia coli, UniProt Q5U7L7)	enzyme activity, inhibitor, absorbance			IC50	65600 nM
Cc1c(Cc2ccc(C(F)(F)F)nc2)c[nH]c1C(=O)NC(C)c1cn[nH]c1 (stereo not shown)	CYP2D6	enzyme activity, inhibitor	human, liver microsomes		IC50	750 nM
O=C(O)C(F)(OC(F)(F)C(F)(F)C(F)(F)F)C(F)(F)F (stereo not shown)	PPARA	reporter gene, agonist, luciferase			EC50	2100 nM
O=C(O)[C@H](Cc1ccc2ccccc2c1)NC(=O)C1(c2ccc(-c3ccccc3)cc2)CCN(CCC(F)(F)F)CC1	gag-pol integrase	enzyme activity, inhibitor, TR-FRET			IC50	93500 nM
CC(=O)N[C@@H](CC(C)C)C(=O)N[C@@H](CC(C)C)C(=O)N[C@@H](CC(C)C)C(=O)N[C@@H](CCCN=C(N)N)C(=O)N[C@H](C(=O)N[C@@H](CCCCN)C(=O)N[C@@H](CCCN=C(N)N)C(N)=O)C(C)C	Neuroendocrine convertase 2 (Homo sapiens, UniProt P16519)	enzyme activity, inhibitor			Ki	500 nM
CCCC[C@@H]1NC(=O)[C@H](Cc2ccc(O)cc2)NC(=O)[C@@H]2CCCN2C(=O)[C@H](CC(=O)O)NC(=O)[C@H](C)NC(=O)[C@H](Cc2ccccc2)NC(=O)[C@@H]2CSCCC(=O)N3CN(CN(C3)C(=O)CCSC[C@H](NC(C)=O)C(=O)N[C@@H](CC(C)(C)C)C(=O)N3CCC[C@H]3C(=O)N[C@@H](CCC(=O)O)C(=O)N[C@H](CCCCNC(=O)CCc3cn(CCOCCOCCOCCOCCOCCC(=O)N[C@H]4CSCCC(=O)N5CN6CN(C5)C(=O)CCSC[C@H](NC(=O)[C@@H](CC(=O)O)NC(=O)[C@H](Cc5cccc7ccccc57)NC(=O)[C@@H]5CCCN5C4=O)C(=O)N[C@@H](CCSC)C(=O)N[C@@H](CCCCNC(=N)N)C(=O)N[C@@H](CC(=O)O)C(=O)N[C@@H](Cc4c[nH]c5ccccc45)C(=O)N[C@@H](CO)C(=O)N[C@@H]([C@@H](C)O)C(=O)N4CCC[C@H]4C(=O)N4C[C@H](O)C[C@H]4C(=O)N[C@@H](Cc4c[nH]c5ccccc45)C(=O)N[C@H](C(N)=O)CSCCC6=O)nn3)C(=O)N3CCC[C@H]3C(=O)N[C@@H](Cc3ccc(O)cc3)C(=O)N2)C(=O)CCSC[C@@H](C(N)=O)NC1=O	Tumor necrosis factor receptor superfamily member 9	binding, SPR			Kd	4.47 nM
O=C(O)C(F)(F)C(F)(F)C(F)(F)C(F)(F)C(F)(F)C(F)(F)F	PPARA	reporter gene, agonist, luciferase			EC50	45000 nM
CC(c1ccccc1)n1cc(-c2ncccn2)c(=O)[nH]c1=O (stereo not shown)	Hepatocyte growth factor receptor (MET, Homo sapiens, UniProt P08581)	binding			Kd	2510 nM
